ChEMBL document CHEMBL1649165, “Activity profile in vitro of micafungin against Spanish clinical isolates of common and emerging species of yeasts and molds” (2009)

What was measured:
Assay type in all cases: functional
[1] = system: Fusarium equiseti; assay: Antimicrobial activity against Fusarium equiseti by broth microdilution method
Outline: (§1)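 Clinical mould isolates, tested by broth microdilution using the AFST-EUCAST reference method for filamentous fungi. For echinocandins, the endpoint was the minimum effective concentration: the lowest drug concentration giving aberrant hyphal growth, read with an inverted microscope.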

[2] = system: Meyerozyma guilliermondii; assay: Antimicrobial activity against Candida guilliermondii by broth microdilution method
Outline: (§2)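 Clinical isolates from human patients, tested by broth microdilution using the AFST-EUCAST reference procedure for fermentative yeasts. The MIC was read per that reference method.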

[3] = system: Aureobasidium pullulans; assay: Antimicrobial activity against Aureobasidium pullulans by broth microdilution method
[4] = system: Rhizopus arrhizus; assay: Antimicrobial activity against Rhizopus oryzae by broth microdilution method
Outline: (§3)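 Filamentous fungus clinical isolates tested by the AFST-EUCAST reference broth microdilution method for moulds. For echinocandins, the endpoint was the minimum effective concentration: the lowest drug concentration giving aberrant hyphal growth, read with an inverted microscope.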

[5] = system: Candida orthopsilosis; assay: Antimicrobial activity against Candida orthopsilosis by broth microdilution method; details: Lodderomyces orthopsilosis; outline: as §2
[6] = system: Aspergillus ustus; assay: Antimicrobial activity against Aspergillus ustus by broth microdilution method; outline: as §1
[7] = system: Cladophialophora bantiana; assay: Antimicrobial activity against Cladophialophora bantiana by broth microdilution method; outline: as §1
[8] = system: Ustilago; assay: Antimicrobial activity against Ustilago spp by broth microdilution method
[9] = system: Exophiala dermatitidis; assay: Antimicrobial activity against Exophiala dermatitidis by broth microdilution method
[10] = system: Neurospora sitophila; assay: Antimicrobial activity against Chrysonilia sitophila by broth microdilution method; outline: as §1
[11] = system: Aspergillus nidulans; assay: Antimicrobial activity against Aspergillus nidulans by broth microdilution method; outline: as §1
[12] = system: Beauveria bassiana; assay: Antimicrobial activity against Beauveria bassiana by broth microdilution method; outline: as §1
[13] = system: Debaryomyces hansenii; assay: Antimicrobial activity against Candida famata by broth microdilution method; outline: as §2
[14] = system: Cladosporium; assay: Antimicrobial activity against Cladosporium spp. by broth microdilution method; outline: as §1
[15] = system: Aspergillus versicolor; assay: Antimicrobial activity against Aspergillus versicolor by broth microdilution method; outline: as §1
[16] = system: Rhodotorula glutinis; assay: Antimicrobial activity against Rhodotorula glutinis by broth microdilution method
Outline: (§4)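 Nonfermentative yeast clinical isolates (Rhodotorula, Trichosporon) tested by broth microdilution. The EUCAST yeast recommendations were followed strictly, with one minor modification to improve growth. MIC was read as the endpoint.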

[17] = system: Hortaea werneckii; assay: Antimicrobial activity against Hortaea werneckii by broth microdilution method
[18] = system: Aspergillus glaucus; assay: Antimicrobial activity against Aspergillus glaucus by broth microdilution method; outline: as §1
[19] = system: Exophiala jeanselmei; assay: Antimicrobial activity against Exophiala jeanselmei by broth microdilution method
[20] = system: Candida metapsilosis; assay: Antimicrobial activity against Candida metapsilosis by broth microdilution method; details: Lodderomyces metapsilosis; outline: as §2
[21] = system: Scopulariopsis brevicaulis; assay: Antimicrobial activity against Scopulariopsis brevicaulis by broth microdilution method; outline: as §3
[22] = Antimicrobial activity against Hormographiella aspergillata by broth microdilution method; details: Coprinopsis cinerea; outline: as §3
[23] = system: Trichosporon ovoides; assay: Antimicrobial activity against Trichosporon ovoides by broth microdilution method; outline: as §4
[24] = system: Pichia kudriavzevii; assay: Antimicrobial activity against Candida krusei by broth microdilution method; outline: as §2
[25] = Antimicrobial activity against Rhizopus microsporus by broth microdilution method; outline: as §3
[26] = system: Lomentospora prolificans; assay: Antimicrobial activity against Scedosporium prolificans by broth microdilution method; outline: as §3
[27] = system: Cunninghamella bertholletiae; assay: Antimicrobial activity against Cunninghamella bertholletiae by broth microdilution method; outline: as §1
[28] = system: Lichtheimia corymbifera; assay: Antimicrobial activity against Mycocladus corymbiferus by broth microdilution method; outline: as §3
[29] = system: Trichosporon inkin; assay: Antimicrobial activity against Trichosporon inkin by broth microdilution method; outline: as §4
[30] = system: Candida parapsilosis; assay: Antimicrobial activity against Candida parapsilosis by broth microdilution method; details: Lodderomyces parapsilosis; outline: as §2
[31] = system: Fusarium solani; assay: Antimicrobial activity against Fusarium solani by broth microdilution method; outline: as §3
[32] = system: Phialemonium curvatum; assay: Antimicrobial activity against Phialemonium curvatum by broth microdilution method; details: Thyridium curvatum; outline: as §3
[33] = system: Clavispora lusitaniae; assay: Antimicrobial activity against Candida lusitaniae by broth microdilution method; outline: as §2
[34] = system: Cryptococcus deneoformans; assay: Antimicrobial activity against Cryptococcus neoformans var. neoformans by broth microdilution method
Outline: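 Clinical isolates of nonfermentative yeasts, tested by broth microdilution following EUCAST recommendations. The only change from that method was a minor modification to improve growth.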

[35] = system: Fusarium oxysporum; assay: Antimicrobial activity against Fusarium oxysporum by broth microdilution method; outline: as §1
[36] = system: Rhizomucor; assay: Antimicrobial activity against Rhizomucor spp.by broth microdilution method; outline: as §3
[37] = system: Geotrichum candidum; assay: Antimicrobial activity against Galactomyces geotrichum by broth microdilution method
[38] = system: Saksenaea vasiformis; assay: Antimicrobial activity against Saksenaea vasiformis by broth microdilution method; outline: as §3
[39] = system: Kazachstania pintolopesii; assay: Antimicrobial activity against Candida pintolopesii by broth microdilution method; details: Arxiozyma pintolopesii; outline: as §2
[40] = system: Rhodotorula mucilaginosa; assay: Antimicrobial activity against Rhodotorula mucilaginosa by broth microdilution method; outline: as §4
[41] = system: Lewia infectoria; assay: Antimicrobial activity against Alternaria infectoria by broth microdilution method; outline: as §1

CCC(C)n1ncn(-c2ccc(N3CCN(c4ccc(OCC5COC(Cn6cncn6)(c6ccc(Cl)cc6Cl)O5)cc4)CC3)cc2)c1=O (configuration not stated) [ITRACONAZOLE]
> 8 µg/mL: MIC50 [1] | MIC90 [1] | MIC90 [2] | MIC90 [3] | MIC90 [4] | MIC90 [5] | MIC90 [6] | MIC90 [7] | MIC90 [8] | MIC90 [9] | MIC50 [10] | MIC90 [10] | MIC50 [12] | MIC90 [12] | MIC90 [13] | MIC90 [14] | MIC90 [16] | MIC90 [17] | MIC90 [18] | MIC90 [19] | MIC90 [20] | MIC50 [21] | MIC90 [21] | MIC50 [22] | MIC90 [22] | MIC90 [23] | MIC50 [25] | MIC90 [25] | MIC50 [26] | MIC90 [26] | MIC50 [27] | MIC90 [27] | MIC90 [28] | MIC50 [31] | MIC90 [31] | MIC50 [32] | MIC90 [32] | MIC50 [35] | MIC90 [35] | MIC50 [36] | MIC90 [36] | MIC50 [38] | MIC90 [38] | MIC90 [39] | MIC90 [40] | MIC90 [41]
0.5 µg/mL: MIC50 [6] | MIC50 [8] | MIC90 [11] | MIC50 [15] | MIC50 [16] | MIC50 [18] | MIC50 [23] | MIC90 [34] | MIC50 [37]
2 µg/mL: MIC90 [37] | MIC50 [41]
1 µg/mL: MIC90 [15] | MIC50 [28]
0.25 µg/mL: MIC50 [2] | MIC50 [11] | MIC50 [24] | MIC90 [24] | MIC90 [29]
8 µg/mL: MIC50 [40]
0.02 µg/mL: MIC50 [30] | MIC50 [33]
4 µg/mL: MIC50 [4]
0.12 µg/mL: MIC50 [3] | MIC50 [5] | MIC50 [7] | MIC50 [9] | MIC50 [13] | MIC50 [14] | MIC50 [17] | MIC50 [19] | MIC50 [20] | MIC50 [29] | MIC50 [34] | MIC50 [39]
0.03 µg/mL: MIC90 [30] | MIC90 [33]
